From ChEMBL document CHEMBL4480426, “Novel multi-target directed ligands based on annelated xanthine scaffold with aromatic substituents acting on adenosine receptor and monoamine oxidase B. Synthesis, in vitro and in silico studies” (Bioorg Med Chem, 2019)

How the values were obtained:
[1] = Antioxidant activity assessed as increase in total ferric ion reducing activity at 1000 uM using FeCl3.6H2O and TPTZ incubated for 10 mins under dark condition by FRAP assay relative to control; format: functional; parameters: scale not given: the % may be the effect or the level left
Outline: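 FRAP reagent made by mixing 10 parts 300 mM acetate buffer pH 3.6, 1 part 10 mM TPTZ in 40 mM HCl and 1 part 20 mM FeCl3·6H2O. Reagent mixed with compound solution, 10 min at room temperature in the dark. Ferrous-TPTZ complex read at 593 nm. Result is absorbance increase versus solvent sample. FeSO4·7H2O standard curve, 37.5–1200 μM.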

Brain = experiment: Antioxidant activity in rat brain homogenate assessed as inhibition of FeCl2/ascorbic acid-induced lipid peroxidation by measuring reduction in TBARS level at 1000 uM preincubated for 5 mins followed by FeCl2/ascorbic acid addition and measured after 30 mins relative to control; format: functional, tissue-based; parameters: scale not given: the % may be the effect or the level left
Outline: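 Rat brain homogenate in 0.9% saline, 10 mg tissue/ml, preincubated 5 min at 37 °C with compound or vehicle. Peroxidation started with 0.5 mM FeCl2 plus 2 mM ascorbic acid (added-solution concentrations). After 30 min, stopped with 0.2% BHT. Thiobarbituric acid reagent added, heated 15 min in boiling water, TBARS extracted into n-butanol and read at 532 nm. Carvedilol as reference.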

[2] = molecular target: T1, Amine oxidase [flavin-containing] B (Homo sapiens, UniProt P27338); experiment: Inhibition of recombinant human MAOB expressed in baculovirus infected BTI insect cells using p-tyramine as substrate preincubated for 30 mins followed by substrate addition and measured over 45 mins by horseradish peroxidase-Amplex Red-coupled fluorometric assay
T1 sequence (P27338 whole entry): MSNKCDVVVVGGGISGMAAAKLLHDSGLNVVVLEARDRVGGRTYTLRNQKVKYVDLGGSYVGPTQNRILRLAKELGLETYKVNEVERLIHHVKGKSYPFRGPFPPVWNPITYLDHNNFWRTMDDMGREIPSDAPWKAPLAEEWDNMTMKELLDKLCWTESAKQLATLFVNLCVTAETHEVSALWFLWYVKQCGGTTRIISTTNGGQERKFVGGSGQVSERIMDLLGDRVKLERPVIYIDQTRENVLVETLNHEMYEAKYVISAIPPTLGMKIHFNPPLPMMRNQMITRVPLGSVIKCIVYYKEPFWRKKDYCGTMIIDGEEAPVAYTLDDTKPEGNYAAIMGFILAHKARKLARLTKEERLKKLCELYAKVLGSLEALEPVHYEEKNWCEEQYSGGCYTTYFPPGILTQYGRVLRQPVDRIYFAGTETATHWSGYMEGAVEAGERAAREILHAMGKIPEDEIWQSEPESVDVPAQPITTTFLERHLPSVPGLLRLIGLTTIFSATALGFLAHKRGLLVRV
Outline: (§1)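 Human recombinant MAO-A or MAO-B enzyme. Activity detected fluorometrically with the Amplex Red monoamine oxidase assay.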

Adenosine receptor A2b = molecular target: T2, Adenosine receptor A2b (Homo sapiens, UniProt P29275); experiment: Displacement of [3H]PSB603 from recombinant human adenosine A2b receptor expressed in HEK293 cells; format: cell-based
T2 sequence (P29275 whole entry): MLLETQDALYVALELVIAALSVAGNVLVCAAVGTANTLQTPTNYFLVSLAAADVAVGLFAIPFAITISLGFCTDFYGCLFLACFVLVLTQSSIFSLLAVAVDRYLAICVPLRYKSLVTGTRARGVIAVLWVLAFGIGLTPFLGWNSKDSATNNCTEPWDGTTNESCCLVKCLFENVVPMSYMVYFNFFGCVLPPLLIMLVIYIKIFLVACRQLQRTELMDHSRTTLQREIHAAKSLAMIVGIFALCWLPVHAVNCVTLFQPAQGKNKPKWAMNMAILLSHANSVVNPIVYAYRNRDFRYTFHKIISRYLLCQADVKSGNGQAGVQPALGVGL

[3] = molecular target: T3, Amine oxidase [flavin-containing] A (Homo sapiens, UniProt P21397); experiment: Inhibition of recombinant human MAOA expressed in baculovirus infected BTI insect cells at 1 to 100 uM using p-tyramine as substrate preincubated for 30 mins followed by substrate addition and measured over 45 mins by horseradish peroxidase-Amplex Red-coupled fluorometric assay relative to control; settings: 0.75 h; outline: as §1
T3 sequence (P21397 whole entry): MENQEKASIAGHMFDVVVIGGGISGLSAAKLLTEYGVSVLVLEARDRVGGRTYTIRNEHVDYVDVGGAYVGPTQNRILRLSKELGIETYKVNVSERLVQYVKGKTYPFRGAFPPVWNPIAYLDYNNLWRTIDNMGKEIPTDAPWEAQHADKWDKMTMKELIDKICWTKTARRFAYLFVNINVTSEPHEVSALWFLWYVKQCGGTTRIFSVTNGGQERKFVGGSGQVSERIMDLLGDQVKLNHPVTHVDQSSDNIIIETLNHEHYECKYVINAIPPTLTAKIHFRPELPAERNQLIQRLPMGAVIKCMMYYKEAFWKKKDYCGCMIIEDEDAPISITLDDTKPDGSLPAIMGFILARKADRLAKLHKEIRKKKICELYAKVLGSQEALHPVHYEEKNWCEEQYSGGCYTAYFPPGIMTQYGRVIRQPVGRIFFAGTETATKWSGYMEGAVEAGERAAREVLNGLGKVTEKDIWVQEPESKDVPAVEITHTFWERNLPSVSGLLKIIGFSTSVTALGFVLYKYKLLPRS

Adenosine receptor A1 = molecular target: T4, Adenosine receptor A1 (Rattus norvegicus, UniProt P25099); experiment: Displacement of [3H]CCPA from adenosine A1 receptor in rat brain cortical membranes; format: cell membranes
T4 sequence (P25099 whole entry): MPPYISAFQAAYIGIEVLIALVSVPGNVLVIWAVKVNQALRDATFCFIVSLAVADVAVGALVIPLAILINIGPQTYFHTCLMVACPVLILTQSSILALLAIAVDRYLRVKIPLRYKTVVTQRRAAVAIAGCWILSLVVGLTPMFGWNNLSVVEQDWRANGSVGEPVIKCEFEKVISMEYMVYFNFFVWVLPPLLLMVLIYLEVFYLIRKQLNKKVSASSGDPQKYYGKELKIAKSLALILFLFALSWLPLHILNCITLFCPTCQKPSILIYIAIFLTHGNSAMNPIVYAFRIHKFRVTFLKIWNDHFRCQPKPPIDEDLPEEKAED

[4] = molecular target: T3, Amine oxidase [flavin-containing] A; experiment: Inhibition of recombinant human MAOA expressed in baculovirus infected BTI insect cells using p-tyramine as substrate preincubated for 30 mins followed by substrate addition and measured over 45 mins by horseradish peroxidase-Amplex Red-coupled fluorometric assay; outline: as §1
Adenosine receptor A3 = molecular target: T5, Adenosine receptor A3 (Homo sapiens, UniProt P0DMS8); experiment: Displacement of [3H]PSB11 from recombinant human adenosine A3 receptor expressed in CHO cells; format: cell-based
T5 sequence (P0DMS8 whole entry): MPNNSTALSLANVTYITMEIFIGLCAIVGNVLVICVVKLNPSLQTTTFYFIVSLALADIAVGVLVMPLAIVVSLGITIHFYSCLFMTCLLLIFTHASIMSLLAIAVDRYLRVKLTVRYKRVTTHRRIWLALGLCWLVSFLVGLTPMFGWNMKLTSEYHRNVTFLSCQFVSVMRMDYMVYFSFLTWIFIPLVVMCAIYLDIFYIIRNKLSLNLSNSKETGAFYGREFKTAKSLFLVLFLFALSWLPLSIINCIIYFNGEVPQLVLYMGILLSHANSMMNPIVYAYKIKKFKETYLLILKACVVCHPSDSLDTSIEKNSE

HepG2 = experiment: Hepatotoxicity against human HepG2 cells assessed as reduction in cell viability at 100 uM measured after 72 hrs by CellTiter96 Aqueous non-radioactive cell proliferation assay; format: toxicity, cell-based; settings: hepg2, 72 h
Outline: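 HepG2 cells seeded at 1.5×10^4 cells/well in MEM with 4.5 g/L glucose and 10% FBS, grown 24 h at 37 °C, 5% CO2. Compounds diluted in the same medium and applied for 72 h. CellTiter 96 AQueous reagent then added for 2 h, absorbance read at 490 nm. One-way ANOVA with Bonferroni post test.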

Adenosine receptor A2a = Adenosine receptor A2a (Homo sapiens, UniProt P29274); experiment: Displacement of [3H]MSX2 from recombinant human adenosine A2a receptor expressed in HEK293 cells; format: cell-based
[5] = molecular target: Adenosine receptor A1 (Rattus norvegicus) (UniProt P25099); experiment: Displacement of [3H]CCPA from rat adenosine A1 receptor

Sequence of Adenosine receptor A2a (P29274 whole entry): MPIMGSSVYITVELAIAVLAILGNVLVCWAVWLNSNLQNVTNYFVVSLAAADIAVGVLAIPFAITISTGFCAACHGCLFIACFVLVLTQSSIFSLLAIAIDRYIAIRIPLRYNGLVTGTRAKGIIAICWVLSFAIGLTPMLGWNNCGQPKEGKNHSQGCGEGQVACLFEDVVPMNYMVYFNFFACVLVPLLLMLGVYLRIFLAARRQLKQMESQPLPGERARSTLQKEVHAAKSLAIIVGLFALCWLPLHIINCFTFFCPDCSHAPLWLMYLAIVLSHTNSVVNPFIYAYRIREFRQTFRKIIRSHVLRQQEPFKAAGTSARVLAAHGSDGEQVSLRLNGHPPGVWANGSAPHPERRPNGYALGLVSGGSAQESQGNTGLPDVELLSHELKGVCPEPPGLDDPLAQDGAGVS

IC50 [2] | Ki (Adenosine receptor A2b) | inhibition (INH) [3] | Ki (Adenosine receptor A1) | IC50 [4] | Ki (Adenosine receptor A3) | Ki (Adenosine receptor A2a) | Ki [5] | Compound | Activity [1] | Activity (Brain) | Activity (HepG2)
0.15 µM | > 1 µM | 1% | 2.32 µM | > 1 µM | > 1 µM | 1.61 µM |  | Cn1c(=O)c2c(nc3n2CCCN3Cc2ccccc2Br)n(C)c1=O | 3.4% | 29.5% | Toxic
 |  |  |  |  |  |  | 0.802 to 1.12 µM | Cn1c(=O)c2c(nc3n2CCCN3Cc2cccc(Cl)c2)n(C)c1=O |  |  | 
 |  |  |  |  |  |  |  | COc1ccccc1OCCNCC(O)COc1cccc2[nH]c3ccccc3c12 (stereo not given) |  | 44.8% | 
0.57 µM | > 1 µM | 10% | 1.55 µM | > 100 µM | > 1 µM | 0.189 µM |  | Cn1c(=O)c2c(nc3n2CCCN3Cc2c(F)cccc2Cl)n(C)c1=O |  |  | Toxic
